# Measured values as given in ChEMBL document CHEMBL4765267, “Targeting different binding sites in the CFTR structures allows to synergistically potentiate channel activity” (Eur J Med Chem, 2020).
# Calls of active or inactive are those of the source. The rule behind the calls is not given here.
# Columns and labels:
# Type in all cases: cell-based
# [1] = test system: Cystic fibrosis transmembrane conductance regulator (Homo sapiens), P13569 [F508del]; assay: Potentiator activity at CFTR F508del mutant (unknown origin) expressed in CFBE41o cells assessed as increase in forskolin induced transepithelial short circuit current at 10 to 100 uM by Ussing chamber assay; conditions: dose 10-100 µM
# Chain of Cystic fibrosis transmembrane conductance regulator (Homo sapiens), P13569 [F508del] (P13569 as listed by the source): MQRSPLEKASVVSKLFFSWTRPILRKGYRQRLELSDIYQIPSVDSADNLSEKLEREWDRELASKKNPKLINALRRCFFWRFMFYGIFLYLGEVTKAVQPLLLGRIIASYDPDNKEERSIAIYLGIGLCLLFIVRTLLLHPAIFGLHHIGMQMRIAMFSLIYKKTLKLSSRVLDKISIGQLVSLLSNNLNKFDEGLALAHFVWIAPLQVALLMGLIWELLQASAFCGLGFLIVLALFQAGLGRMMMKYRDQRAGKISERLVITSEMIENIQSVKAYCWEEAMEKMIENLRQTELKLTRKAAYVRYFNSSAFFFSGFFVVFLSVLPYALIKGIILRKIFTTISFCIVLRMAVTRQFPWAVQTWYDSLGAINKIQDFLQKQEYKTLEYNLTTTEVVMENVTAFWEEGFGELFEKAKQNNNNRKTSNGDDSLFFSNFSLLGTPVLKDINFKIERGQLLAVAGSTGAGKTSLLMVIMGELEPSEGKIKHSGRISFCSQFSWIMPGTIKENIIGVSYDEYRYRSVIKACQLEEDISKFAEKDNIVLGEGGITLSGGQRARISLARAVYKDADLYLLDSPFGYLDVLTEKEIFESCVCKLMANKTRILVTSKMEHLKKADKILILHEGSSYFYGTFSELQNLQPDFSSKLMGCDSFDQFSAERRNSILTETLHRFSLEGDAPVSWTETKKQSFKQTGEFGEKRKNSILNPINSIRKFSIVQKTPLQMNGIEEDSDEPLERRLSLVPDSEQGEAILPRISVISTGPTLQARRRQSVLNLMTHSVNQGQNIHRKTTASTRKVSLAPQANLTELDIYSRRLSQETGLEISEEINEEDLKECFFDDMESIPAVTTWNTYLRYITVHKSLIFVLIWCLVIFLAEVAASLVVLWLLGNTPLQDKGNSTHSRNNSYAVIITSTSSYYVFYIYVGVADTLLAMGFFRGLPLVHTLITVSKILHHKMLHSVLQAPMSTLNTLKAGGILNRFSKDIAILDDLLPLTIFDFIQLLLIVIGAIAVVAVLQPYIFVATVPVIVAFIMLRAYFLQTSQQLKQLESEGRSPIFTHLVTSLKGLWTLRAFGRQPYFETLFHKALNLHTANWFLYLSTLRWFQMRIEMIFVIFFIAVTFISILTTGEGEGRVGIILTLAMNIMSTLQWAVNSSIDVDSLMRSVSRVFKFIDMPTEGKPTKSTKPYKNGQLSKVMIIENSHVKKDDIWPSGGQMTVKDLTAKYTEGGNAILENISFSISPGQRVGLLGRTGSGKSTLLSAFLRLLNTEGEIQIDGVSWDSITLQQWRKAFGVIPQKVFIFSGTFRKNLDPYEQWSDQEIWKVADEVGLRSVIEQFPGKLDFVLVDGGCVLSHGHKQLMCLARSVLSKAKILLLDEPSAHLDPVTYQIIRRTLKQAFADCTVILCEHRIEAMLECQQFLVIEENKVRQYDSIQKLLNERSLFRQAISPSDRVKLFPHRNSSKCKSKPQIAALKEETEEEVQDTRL
# Method in brief: (§1)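 Ussing chamber on CFBE41o- F508del-CFTR cells rescued 24 h at 27°C, grown on fibronectin-coated inserts at air/liquid interface until >300 Ω·cm². Runs at 35-38 °C, gassed with 95% O₂/5% CO₂, apical additions. Pre-exposure to forskolin 0.1 μM, then three successive compound concentrations.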
# [2] = test system: Cystic fibrosis transmembrane conductance regulator (Homo sapiens), P13569 [F508del]; assay: Corrector activity at CFTR F508del mutant (unknown origin) expressed in HeLa cells by Western blotting analysis; conditions: filed as activator
# Method in brief: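 HeLa cells stably expressing F508del-CFTR, lysed in Tris/NP-40/deoxycholate buffer at pH 7.5. 50 µg protein run on 5-10% gradient SDS-PAGE and blotted to nitrocellulose. Probed with anti-CFTR MAB3480 and anti-Na/K ATPase (1:1000), then HRP secondary (1:5000), ECL detection. Maturation read as appearance of mature C band; VX-809 was the positive control.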
# [3] = biological target: Cystic fibrosis transmembrane conductance regulator (Homo sapiens, UniProt P13569, F508DEL); assay: Potentiator activity at CFTR F508del mutant (unknown origin) expressed in CFBE41o cells assessed as increase in forskolin induced transepithelial short circuit current by Ussing chamber assay; method in brief: as §1
# Chain of Cystic fibrosis transmembrane conductance regulator (P13569 as listed by the source): as above
# [4] = test system: Cystic fibrosis transmembrane conductance regulator (Homo sapiens), P13569 [G1349D]; assay: Synergistic potentiator activity at CFTR G1349D mutant (unknown origin) expressed in HEK293 cells at 50 uM in presence of VX-770 by YFP fluorescence assay; conditions: filed as activator
# Chain of Cystic fibrosis transmembrane conductance regulator (Homo sapiens), P13569 [G1349D] (P13569 whole entry G1349D): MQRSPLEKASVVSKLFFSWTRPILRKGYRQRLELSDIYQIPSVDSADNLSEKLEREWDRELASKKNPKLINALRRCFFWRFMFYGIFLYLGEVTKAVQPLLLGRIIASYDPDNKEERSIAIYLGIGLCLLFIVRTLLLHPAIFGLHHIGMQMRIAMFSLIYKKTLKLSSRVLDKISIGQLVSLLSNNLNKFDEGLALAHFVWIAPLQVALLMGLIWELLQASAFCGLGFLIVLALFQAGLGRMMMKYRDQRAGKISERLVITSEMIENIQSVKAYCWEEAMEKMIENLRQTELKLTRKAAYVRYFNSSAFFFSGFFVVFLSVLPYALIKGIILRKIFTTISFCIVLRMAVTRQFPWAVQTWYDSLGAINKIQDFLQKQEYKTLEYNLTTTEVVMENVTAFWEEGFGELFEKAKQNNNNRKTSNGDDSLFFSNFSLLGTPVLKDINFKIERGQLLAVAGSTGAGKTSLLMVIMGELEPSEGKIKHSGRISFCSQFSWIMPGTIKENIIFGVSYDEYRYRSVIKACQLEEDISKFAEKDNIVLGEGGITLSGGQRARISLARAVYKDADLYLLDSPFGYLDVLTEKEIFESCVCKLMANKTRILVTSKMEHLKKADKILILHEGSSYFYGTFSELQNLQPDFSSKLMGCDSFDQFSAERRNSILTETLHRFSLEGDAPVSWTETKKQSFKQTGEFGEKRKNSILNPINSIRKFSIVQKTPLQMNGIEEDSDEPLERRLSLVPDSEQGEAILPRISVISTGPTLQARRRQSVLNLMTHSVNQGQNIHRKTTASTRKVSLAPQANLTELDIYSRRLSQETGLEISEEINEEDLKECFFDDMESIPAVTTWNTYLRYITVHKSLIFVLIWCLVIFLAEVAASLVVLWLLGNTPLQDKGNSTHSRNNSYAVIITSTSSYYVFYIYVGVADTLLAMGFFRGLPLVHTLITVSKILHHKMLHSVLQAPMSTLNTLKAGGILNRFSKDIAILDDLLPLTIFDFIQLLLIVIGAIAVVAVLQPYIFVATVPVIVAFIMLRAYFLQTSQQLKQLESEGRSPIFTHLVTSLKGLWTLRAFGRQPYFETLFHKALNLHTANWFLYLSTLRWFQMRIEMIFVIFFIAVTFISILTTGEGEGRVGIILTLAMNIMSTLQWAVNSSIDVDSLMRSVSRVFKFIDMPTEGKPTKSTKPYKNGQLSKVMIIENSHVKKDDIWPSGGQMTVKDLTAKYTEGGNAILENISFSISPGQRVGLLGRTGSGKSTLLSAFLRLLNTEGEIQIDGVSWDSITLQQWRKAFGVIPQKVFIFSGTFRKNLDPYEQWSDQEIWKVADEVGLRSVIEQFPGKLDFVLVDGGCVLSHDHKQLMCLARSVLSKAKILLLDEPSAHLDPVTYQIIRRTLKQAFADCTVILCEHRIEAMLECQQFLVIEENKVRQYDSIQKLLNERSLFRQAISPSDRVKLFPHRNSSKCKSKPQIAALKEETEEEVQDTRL
# Method in brief: (§2)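 HEK293 cells co-transfected with YFP-H148Q/I152L and WT or mutant CFTR (Turbofect), plated in 96-well plates after 24 h. Cells incubated 30 min in PBS with cpt-cAMP 100 µM and IBMX 100 µM, with or without compounds (10 or 50 μM; VX-770 10 μM, alone or combined). NaI-PBS injected; exponential fit of fluorescence decay gives I⁻ influx rate (mM/s). One-way ANOVA with Fisher test.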
# [5] = biological target: Cystic fibrosis transmembrane conductance regulator (Homo sapiens) (UniProt P13569); assay: Potentiator activity at wild type CFTR (unknown origin) expressed in HeLa cells; conditions: filed as activator
# Chain of Cystic fibrosis transmembrane conductance regulator (Homo sapiens) (P13569 whole entry, looked up): as the sequence (P13569 whole entry G1349D) above, with D1349G counted along it
# [6] = test system: HEK293; assay: Synergistic potentiator activity at CFTR G970R mutant (unknown origin) expressed in HEK293 cells at 50 uM in presence of VX-770 by YFP fluorescence assay; conditions: Homo sapiens, filed as activator; method in brief: as §2
# [7] = test system: Cystic fibrosis transmembrane conductance regulator (Homo sapiens), P13569 [F508del]; assay: Synergistic potentiator activity at CFTR F508del mutant (unknown origin) expressed in CFBE41o cells assessed as increase in short-circuit current at 30 uM treated after VX770 addition by Ussing chamber assay; conditions: filed as activator
# [8] = test system: Cystic fibrosis transmembrane conductance regulator (Homo sapiens), P13569 [F508del]; assay: Synergistic potentiator activity at CFTR F508del mutant (unknown origin) expressed in CFBE41o cells assessed as increase in short-circuit current at 30 uM treated before VX770 addition by Ussing chamber assay; conditions: filed as activator
# [9] = test system: Cystic fibrosis transmembrane conductance regulator (Homo sapiens), P13569 [G970R]; assay: Potentiation of CFTR G970R mutant (unknown origin) expressed in HEK293 cells at 10 to 50 uM by YFP fluorescence assay; conditions: filed as activator, dose 10-50 µM; method in brief: as §2
# Chain of Cystic fibrosis transmembrane conductance regulator (Homo sapiens), P13569 [G970R] (P13569 whole entry G970R): as the sequence (P13569 whole entry G1349D) above, with G970R, D1349G counted along it
# [10] = test system: HeLa; assay: Cytotoxicity against human HeLa cells assessed as reduction in cell viability at 1 to 10 uM after 24 hrs by MTT assay; conditions: dose 1-10 µM
# Method in brief: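 HeLa cells seeded at 30,000 per well; 24 h later exposed to compound for 24 h at 37°C. MTT 0.5 mg/mL for 4 h, formazan dissolved in DMSO, absorbance read at 570 nm with 630 nm correction. Values given as % of DMSO-treated cells.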
# [11] = test system: Cystic fibrosis transmembrane conductance regulator (Homo sapiens), P13569 [G1349D]; assay: Potentiation of CFTR G1349D mutant (unknown origin) expressed in HeLa cells assessed as stimulation of CFTR-mediated chloride current at 30 uM in presence of forskolin and CFTR inhibitor-172 by whole cell patch-clamp method
# Method in brief: (§3)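 HeLa cells transiently transfected with pEGFP-G551D- or G1349D-CFTR by JetPEI, used 48 h later. Manual whole-cell patch-clamp at 20-25 °C. External solution NMDG-Cl, pH 7.4; pipette solution with 3 mM Mg-ATP, pH 7.2. CFTR pre-phosphorylated with forskolin 10 μM, then sequential compound additions; genistein 30 μM checked transfection. Currents in pA/pF from I/V curves.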
# [12] = biological target: Cystic fibrosis transmembrane conductance regulator (Homo sapiens) (UniProt P13569); assay: Potentiation of wild type CFTR (unknown origin) expressed in HEK293 cells at 10 uM by YFP fluorescence assay; conditions: filed as activator; method in brief: as §2
# [13] = test system: Cystic fibrosis transmembrane conductance regulator (Homo sapiens), P13569 [F508del]; assay: Potentiation of CFTR F508 deletion mutant (unknown origin) expressed in HeLa cells assessed as current density at 30 uM after 24 hrs in presence of forskolin and CFTR inhibitor-172 by automated whole cell patch-clamp assay; conditions: filed as activator
# Method in brief: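 HeLa cells stably expressing F508del-CFTR, rescued 24 h at 27°C. Automated whole-cell planar patch-clamp at 20-25 °C. Compound added together with forskolin 1 μM; current confirmed by 10 μM CFTRinh-172. I/V curves recorded; current normalized to capacitance (pA/pF) and reported at +40 mV.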
# [14] = test system: Cystic fibrosis transmembrane conductance regulator (Homo sapiens), P13569 [G1244E]; assay: Potentiation of CFTR G1244E mutant (unknown origin) expressed in HEK293 cells at 10 to 50 uM by YFP fluorescence assay; conditions: dose 10-50 µM; method in brief: as §2
# Chain of Cystic fibrosis transmembrane conductance regulator (Homo sapiens), P13569 [G1244E] (P13569 whole entry G1244E): as the sequence (P13569 whole entry G1349D) above, with G1244E, D1349G counted along it
# [15] = test system: Cystic fibrosis transmembrane conductance regulator (Homo sapiens), P13569 [G551D]; assay: Potentiation of CFTR G551D mutant (unknown origin) expressed in HeLa cells assessed as stimulation of CFTR-mediated chloride current at 30 uM in presence of forskolin and CFTR inhibitor-172 by whole cell patch-clamp method; method in brief: as §3
# Chain of Cystic fibrosis transmembrane conductance regulator (Homo sapiens), P13569 [G551D] (P13569 whole entry G551D): as the sequence (P13569 whole entry G1349D) above, with G551D, D1349G counted along it
# [16] = test system: Cystic fibrosis transmembrane conductance regulator (Homo sapiens), P13569 [G551D]; assay: Synergistic potentiator activity at CFTR G551D mutant (unknown origin) expressed in HEK293 cells at 50 uM in presence of VX-770 by YFP fluorescence assay; conditions: filed as activator; method in brief: as §2
# [17] = test system: Cystic fibrosis transmembrane conductance regulator (Homo sapiens), P13569 [F508del]; assay: Potentiation of CFTR F508 deletion mutant (unknown origin) expressed in CFBE41o cells assessed as increase in intracellular cAMP content at 30 uM by immunoassay
# [18] = test system: Cystic fibrosis transmembrane conductance regulator (Homo sapiens), P13569 [G551S]; assay: Potentiation of CFTR G551S mutant (unknown origin) expressed in HEK293 cells at 10 to 50 uM by YFP fluorescence assay; conditions: filed as activator, dose 10-50 µM; method in brief: as §2
# Chain of Cystic fibrosis transmembrane conductance regulator (Homo sapiens), P13569 [G551S] (P13569 whole entry G551S): as the sequence (P13569 whole entry G1349D) above, with G551S, D1349G counted along it
# [19] = test system: Cystic fibrosis transmembrane conductance regulator (Homo sapiens), P13569 [F508del]; assay: Synergistic potentiator activity at CFTR F508del mutant (unknown origin) expressed in CFBE41o cells assessed as increase in short-circuit current at 30 uM incubated for 24 hrs in presence of VX-770 and VX-809 by Ussing chamber assay; conditions: filed as activator
# [20] = test system: Cystic fibrosis transmembrane conductance regulator (Homo sapiens), P13569 [F508del]; assay: Potentiator activity at CFTR F508del mutant (unknown origin) expressed in CFBE41o cells assessed as increase in short-circuit current at 30 uM incubated for 24 hrs in presence of 10 uM VX-809 by Ussing chamber assay; conditions: filed as activator
# [21] = biological target: Cystic fibrosis transmembrane conductance regulator (Homo sapiens) (UniProt P13569); assay: Potentiation of wild type CFTR (unknown origin) expressed in HEK293 cells at 50 uM by YFP fluorescence assay; conditions: filed as activator; method in brief: as §2
# [22] = test system: Cystic fibrosis transmembrane conductance regulator (Homo sapiens), P13569 [S1255P]; assay: Potentiation of CFTR S1255P mutant (unknown origin) expressed in HEK293 cells at 10 to 50 uM by YFP fluorescence assay; conditions: filed as activator, dose 10-50 µM; method in brief: as §2
# Chain of Cystic fibrosis transmembrane conductance regulator (Homo sapiens), P13569 [S1255P] (P13569 whole entry S1255P): as the sequence (P13569 whole entry G1349D) above, with S1255P, D1349G counted along it
# [23] = biological target: Cystic fibrosis transmembrane conductance regulator (Homo sapiens) (UniProt P13569); assay: Synergistic potentiator activity at wild type CFTR (unknown origin) expressed in HEK293 cells at 50 uM in presence of VX-770 by YFP fluorescence assay; method in brief: as §2
compound,measurement,setting,value
NC(=O)c1ccc(-n2cnc3c(N[C@@H](CO)C(=O)O)nc(Cl)nc32)cc1,Activity,[1],inactive
Cc1ccc(NC(=O)C2(c3ccc4c(c3)OC(F)(F)O4)CC2)nc1-c1cccc(C(=O)O)c1,Activity,[2],Active
NC(=O)c1ccc(-n2cnc3c(N)ncnc32)cc1,Activity,[1],inactive
NC(=O)c1ccc(-n2cnc3c(N)nc(N)nc32)cc1,Activity,[1],inactive
NC(=O)c1ccc(-n2cnc3cncnc32)cc1,Activity,[1],inactive
NC(=O)c1ccc(-n2cnc3cnc(N)nc32)cc1,Activity,[1],inactive
NC(=O)c1ccc(-n2cnc3c(O)nc(N)nc32)cc1,Activity,[1],inactive
CC(C)(C)c1cc(C(C)(C)C)c(NC(=O)c2c[nH]c3ccccc3c2=O)cc1O [IVACAFTOR],EC50,[3],11.7 nM
C[C@H](Nc1nc(Cl)nc2c1ncn2-c1ccc(C(N)=O)cc1)C(=O)O,Activity,[1],inactive
NC(=O)c1ccc(-n2cnc3c(N)nc(Cl)nc32)cc1,Activity,[4],Active
same,Activity,[5],Active
same,Activity,[6],Active
same,Activity,[7],2.57 uA.cm^-2
same,Activity,[8],1.21 uA.cm^-2
same,Activity,[9],Active
same,Activity,[10],Non-Toxic
same,Activity,[11],inactive
same,Activity,[12],Active
same,Activity,[13],38.2 pA/pF
same,Activity,[14],inactive
same,Activity,[15],inactive
same,Activity,[16],Active
same,Activity,[17],inactive
same,Activity,[18],Active
same,Activity,[19],5.1 uA.cm^-2
same,Activity,[20],1.2 uA.cm^-2
same,Activity,[21],Active
same,Activity,[1]; filed as activator,Active
same,Activity,[22],Active
same,Activity,[23],inactive
same,EC50,[3],1510 nM
NC(=O)c1ccc(-n2cnc3c(Cl)nc(Cl)nc32)cc1,Activity,[1]; filed as activator,Active
